Test results from ChEMBL document CHEMBL1799990, “Triazole and dihydroimidazole alkaloids from the marine sediment-derived fungus Penicillium paneum SD-44” (J Nat Prod, 2011).
pIC50: −log10 of the molar value. Calls of active or inactive are those of the source. The rule behind the calls is not given here.

Key:
[1] = Antifungal activity against Coniella diplodiella by disk diffusion method; format: functional
Method in brief: (§1)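 Disk diffusion assay against the five plant-pathogenic fungi, run alongside amphotericin B as the positive control.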

[2] = test system: Botryosphaeria berengeriana; assay: Antifungal activity against Physalospora pyricola by disk diffusion method; format: functional, organism-based; method in brief: as §1
Alternaria brassicae = assay: Antifungal activity against Alternaria brassicae by disk diffusion method; format: functional; method in brief: as §1
Escherichia coli = assay: Antibacterial activity against Escherichia coli by disk diffusion method; format: functional, organism-based
Method in brief: (§2)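 Disk diffusion assay against the two bacteria, run alongside chloramphenicol as the positive control.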

Aspergillus niger = assay: Antifungal activity against Aspergillus niger by disk diffusion method; format: functional, organism-based; method in brief: as §1
Bel-7402 = assay: Cytotoxicity against human Bel7402 cells; format: functional, cell-based
Staphylococcus aureus = assay: Antibacterial activity against Staphylococcus aureus by disk diffusion method; format: functional, organism-based; method in brief: as §2
[3] = test system: Fusarium oxysporum f. sp. vasinfectum; assay: Antifungal activity against Fusarium oxysporum f. sp. vasinfectum by disk diffusion method; format: functional, organism-based; method in brief: as §1
A549 = assay: Cytotoxicity against human A549 cells; format: functional, cell-based
SMMC-7721 = assay: Cytotoxicity against human SMMC7721 cells; format: functional, cell-based

SMILES: O=c1[nH]c(Cc2ccc(O)cc2)nc2ccccc12
- Activity [1]: inactive
- Activity [2]: inactive
- Activity (Alternaria brassicae): inactive
- Activity (Escherichia coli): inactive
- Activity (Aspergillus niger): inactive
- pIC50 (Bel-7402): 4.70
- Activity (Staphylococcus aureus): inactive
- Activity [3]: inactive
- pIC50 (A549): 4.76

SMILES: O=C(c1ccc(O)cc1)c1nc2ccccc2c(=O)[nH]1
- Activity [1]: inactive
- Activity [2]: inactive
- Activity (Alternaria brassicae): inactive
- Activity (Escherichia coli): inactive
- Activity (Aspergillus niger): inactive
- Activity (Staphylococcus aureus): inactive
- Activity [3]: inactive

SMILES: O=c1[nH]cc(F)c(=O)[nH]1 [FLUOROURACIL]
- pIC50 (SMMC-7721): 4.89
- pIC50 (Bel-7402): 4.66
- pIC50 (A549): 4.86

SMILES: O=C(O)c1ccccc1-n1ncnc1Cc1ccc(O)cc1 [PENIPANOID A]
- Activity [1]: inactive
- Activity [2]: inactive
- pIC50 (SMMC-7721): 4.27
- Activity (Alternaria brassicae): inactive
- Activity (Escherichia coli): inactive
- Activity (Aspergillus niger): inactive
- Activity (Staphylococcus aureus): inactive
- Activity [3]: inactive

SMILES: O=C1N[C@H]2[C@H](c3ccc(O)cc3)N=CN2c2ccccc21
- Activity [1]: inactive
- Activity [2]: inactive
- Activity (Alternaria brassicae): inactive
- Activity (Escherichia coli): inactive
- Activity (Aspergillus niger): inactive
- Activity (Staphylococcus aureus): inactive
- Activity [3]: inactive
